Experimental data taken from ChEMBL document CHEMBL1153955, “Indolylarylsulfones bearing natural and unnatural amino acids. Discovery of potent inhibitors of HIV-1 non-nucleoside wild type and resistant mutant strains reverse transcriptase and coxsackie B4 virus” (J Med Chem, 2009).

Experiments:
[1] = Cytotoxicity against MDCK cells by MTS assay; format: cell-based, Canis lupus familiaris; details: dog
Human alphaherpesvirus 2 = assay: Antiviral activity against HSV2 G in human HEL cells assessed as protection against virus-induced cytopathicity; format: functional, organism-based; details: Human alphaherpesvirus 2, strain G
Method in brief: (§1)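 Confluent cell monolayers inoculated with 100 CCID₅₀ virus. After 1-2 h adsorption, residual virus removed and cultures incubated with varying compound concentrations. Cytopathicity scored once it reached completion in untreated infected controls. EC₅₀ = dose reducing virus-induced cytopathogenicity by 50%.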

L1210 = assay: Antiproliferative activity against mouse L1210 cells after 2 days; format: cell-based; details: L1210, 48 h
Method in brief: (§2)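 Cells seeded at 5 × 10⁴ to 7.5 × 10⁴ cells/200 µL with or without serial compound dilutions; incubated at 37 °C for 2 days (L1210) or 3 days (Molt4/C8, CEM). Cell numbers counted with a Coulter counter. CC₅₀ = concentration reducing proliferation by 50% versus untreated controls, read from plots of cell number (% of control) against concentration. Means of at least two independent experiments.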

[2] = test system: Human immunodeficiency virus 1; assay: Antiviral activity against HIV1 with reverse transcriptase Y181I mutation in human CEM cells assessed as protection against virus-induced cytopathicity; format: functional, organism-based; details: Human immunodeficiency virus 1, CCRF-CEM
Method in brief: (§3)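 CEM cells (~3 × 10⁵ cells/mL) were infected with ~100 CCID₅₀ virus per mL and seeded with serial compound dilutions. After 4 days at 37 °C, syncytium (giant cell) formation was scored microscopically. EC₅₀ is the concentration giving 50% protection against virus cytopathicity.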

[3] = Cytotoxicity against african green monkey Vero cells assessed as drug level causing microscopically detectable alteration of normal cell morphology after 3 days; format: cell-based; details: chlorocebus sabaeus
Method in brief: (§4)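 Serial compound dilutions added to confluent HeLa or Vero monolayers. MCC = minimum concentration causing microscopically detectable alteration of cell morphology after 3 days of incubation.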

[4] = Cytotoxicity against human HeLa cells assessed as drug level causing microscopically detectable alteration of normal cell morphology after 3 days; format: cell-based; method in brief: as §4
[5] = Cytotoxicity against feline CRFK cells by MTS assay; format: cell-based, Felis catus; details: cat
[6] = test system: Human immunodeficiency virus 1; assay: Antiviral activity against HIV1 with reverse transcriptase L100I mutation in human CEM cells assessed as protection against virus-induced cytopathicity; format: functional, organism-based; details: Human immunodeficiency virus 1, CCRF-CEM; method in brief: as §3
[7] = biological target: Human immunodeficiency virus type 1 reverse transcriptase (Human immunodeficiency virus 1, UniProt Q72547, L100I); assay: Inhibition of HIV1 reverse transcriptase p66/p51 L100I mutant; details: read-out: IC50
Method in brief: (§5)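 Substrate was 0.5 µg poly(rA)/oligo(dT) 10:1 (0.3 µM 3′-OH ends) with 10 µM [³H]dTTP, at 37 °C. Acid-precipitable radioactivity was counted on GF/C filters after TCA washes.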

Influenza B virus [8] = assay: Antiviral activity against influenza B virus in MDCK cells assessed as reduction of virus-induced cytopathicity by MTS method; format: functional, organism-based
[9] = test system: Human immunodeficiency virus 1; assay: Antiviral activity against HIV1 with reverse transcriptase Y181C mutation in human CEM cells assessed as protection against virus-induced cytopathicity; format: functional, organism-based; details: Human immunodeficiency virus 1, CCRF-CEM; method in brief: as §3
[10] = Cytotoxicity against MDCK cells assessed as drug level causing microscopically detectable alteration of normal cell morphology; format: cell-based, Canis lupus familiaris; details: dog
Felid alphaherpesvirus 1 = assay: Antiviral activity against Feline herpesvirus in feline […] cells assessed as inhibition of virus-induced cytopathicity; format: functional, organism-based
Influenza A virus H3N2 [11] = assay: Antiviral activity against influenza H3N2 virus in MDCK cells assessed as reduction of virus-induced cytopathicity by MTS method; format: functional, organism-based
[12] = biological target: Human immunodeficiency virus type 1 reverse transcriptase (Human immunodeficiency virus 1, UniProt Q72547, Y181I); assay: Inhibition of HIV1 reverse transcriptase p66/p51 Y181I mutant; details: read-out: IC50; method in brief: as §5
[13] = test system: Respiratory syncytial virus; assay: Antiviral activity against RSV Long in human HeLa cells assessed as protection against virus-induced cytopathicity; format: functional, organism-based; method in brief: as §1
[14] = test system: Human immunodeficiency virus 1; assay: Antiviral activity against HIV1 with reverse transcriptase Y188L mutation in human CEM cells assessed as protection against virus-induced cytopathicity; format: functional, organism-based; details: Human immunodeficiency virus 1, CCRF-CEM; method in brief: as §3
Human respirovirus 3 = assay: Antiviral activity against Parainfluenza virus type 3 in african green monkey Vero cells assessed as protection against virus-induced cytopathicity; format: functional, organism-based; details: Human respirovirus 3, Vero; method in brief: as §1
Coxsackievirus B4 [15] = assay: Antiviral activity against Coxsackievirus B4 in human HeLa cells assessed as protection against virus-induced cytopathicity; format: functional, organism-based; details: Enterovirus B; method in brief: as §1
Coxsackievirus B4 [16] = assay: Antiviral activity against Coxsackievirus B4 in african green monkey Vero cells assessed as protection against virus-induced cytopathicity; format: functional, organism-based; details: Enterovirus B; method in brief: as §1
Influenza A virus [17] = assay: Antiviral activity against influenza H1N1 virus in MDCK cells assessed as reduction of virus-induced cytopathicity by MTS method; format: functional, organism-based; details: Influenza A virus, H1N1, MDCK
[18] = Antiproliferative activity against human Molt4/C8 cells after 3 days; format: cell-based; details: MOLT-4, 72 h; method in brief: as §2
Influenza B virus [19] = assay: Antiviral activity against influenza B virus in MDCK cells assessed as reduction of virus-induced cytopathicity by visual cytopathic effect scoring method; format: functional, organism-based
Influenza A virus H3N2 [20] = assay: Antiviral activity against influenza H3N2 virus in MDCK cells assessed as reduction of virus-induced cytopathicity by visual cytopathic effect scoring method; format: functional, organism-based
Punta Toro virus = assay: Antiviral activity against Punta Toro virus in african green monkey Vero cells assessed as protection against virus-induced cytopathicity; format: functional, organism-based; method in brief: as §1
[21] = Cytotoxicity against human HEL cells assessed as drug level causing microscopically detectable alteration of normal cell morphology after 3 days; format: cell-based
Influenza A virus [22] = assay: Antiviral activity against influenza H1N1 virus in MDCK cells assessed as reduction of virus-induced cytopathicity by visual cytopathic effect scoring method; format: functional, organism-based
Human alphaherpesvirus 1 [23] = assay: Antiviral activity against HSV1 KOS in human HEL cells assessed as protection against virus-induced cytopathicity; format: functional, organism-based; details: Human alphaherpesvirus 1, KOS
Sindbis virus = assay: Antiviral activity against Sindbis virus in african green monkey Vero cells assessed as protection against virus-induced cytopathicity; format: functional, organism-based; method in brief: as §1
[24] = test system: Human immunodeficiency virus 1; assay: Antiviral activity against HIV1 3B in human CEM cells assessed as protection against virus-induced cytopathicity after 4 days; format: functional, organism-based; details: Human immunodeficiency virus 1, 3B, CCRF-CEM, 96 h
Method in brief: (§6)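 CEM cells (~3 × 10⁵ cells/mL) infected with ~100 CCID₅₀ per mL of HIV-1 (IIIB) or HIV-2 (ROD), then seeded into wells containing compound dilutions. After 4 days at 37 °C, syncytium (giant cell) formation was examined microscopically. EC₅₀ = concentration protecting CEM cells from HIV cytopathicity by 50%.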

[25] = test system: Mammalian orthoreovirus 1; assay: Antiviral activity against Reovirus 1 in african green monkey Vero cells assessed as protection against virus-induced cytopathicity; format: functional, organism-based; details: Mammalian orthoreovirus 1, Vero; method in brief: as §1
[26] = test system: Vesicular stomatitis virus; assay: Antiviral activity against VSV in human HEL cells assessed as protection against virus-induced cytopathicity; format: functional, organism-based
Vaccinia virus = assay: Antiviral activity against Vaccinia virus Lederle in human HEL cells assessed as protection against virus-induced cytopathicity; format: functional, organism-based; details: Orthopoxvirus vaccinia
CCRF-CEM = assay: Antiproliferative activity against human CEM cells after 3 days; format: cell-based; details: 72 h; method in brief: as §2
[27] = test system: Human immunodeficiency virus 2; assay: Antiviral activity against HIV2 ROD in human CEM cells assessed as protection against virus-induced cytopathicity after 4 days; format: functional, organism-based; details: Human immunodeficiency virus 2, ROD, CCRF-CEM, 96 h; method in brief: as §6
[28] = biological target: Human immunodeficiency virus type 1 reverse transcriptase (Human immunodeficiency virus 1, UniProt Q72547, K103N); assay: Inhibition of HIV1 reverse transcriptase p66/p51 K103N mutant; details: read-out: IC50; method in brief: as §5
[29] = biological target: Human immunodeficiency virus type 1 reverse transcriptase (Human immunodeficiency virus 1, UniProt Q72547); assay: Inhibition of HIV1 reverse transcriptase p66/p51; details: read-out: IC50
Feline coronavirus = assay: Antiviral activity against Feline coronavirus in feline […] cells assessed as inhibition of virus-induced cytopathicity; format: functional, organism-based; details: Alphacoronavirus 1
[30] = test system: Human immunodeficiency virus 1; assay: Antiviral activity against HIV1 with reverse transcriptase K103N mutation in human CEM cells assessed as protection against virus-induced cytopathicity; format: functional, organism-based; details: Human immunodeficiency virus 1, CCRF-CEM; method in brief: as §3
Human alphaherpesvirus 1 [31] = assay: Antiviral activity against thymidine kinase deficient and acyclovir resistant HSV1 KOS in human HEL cells assessed as protection against virus-induced cytopathicity; format: functional, organism-based; details: Human alphaherpesvirus 1, KOS
[32] = test system: Vesicular stomatitis virus; assay: Antiviral activity against VSV in human HeLa cells assessed as protection against virus-induced cytopathicity; format: functional, organism-based

Cc1cc(C)cc(S(=O)(=O)c2c(C(=O)NCCC(N)=O)[nH]c3ccc(Cl)cc23)c1
CC50 [1]: 9.7 µM
EC50 (Human alphaherpesvirus 2): > 4 µM
IC50 (L1210): 26 µM
IC50 [2]: > 1 µM
MCC at 72 h [3]: 100 µM
MCC at 72 h [4]: 20 µM
CC50 [5]: 1.7 µM
IC50 [6]: 0.007 µM
IC50 [7]: 0.143 µM
EC50 (Influenza B virus [8]): > 4 µM
IC50 [9]: 0.078 µM
MCC [10]: 20 µM
EC50 (Felid alphaherpesvirus 1): > 4 µM
EC50 (Influenza A virus H3N2 [11]): > 4 µM
IC50 [12]: 5.05 µM
EC50 [13]: > 4 µM
IC50 [14]: ≥ 1 µM
EC50 (Human respirovirus 3): > 20 µM
EC50 (Coxsackievirus B4 [15]): > 4 µM
EC50 (Coxsackievirus B4 [16]): 12 µM
EC50 (Influenza A virus [17]): > 4 µM
IC50 [18]: 9 µM
EC50 (Influenza B virus [19]): > 4 µM
EC50 (Influenza A virus H3N2 [20]): > 4 µM
EC50 (Punta Toro virus): > 20 µM
MCC at 72 h [21]: 20 µM
EC50 (Influenza A virus [22]): > 4 µM
EC50 (Human alphaherpesvirus 1 [23]): > 4 µM
EC50 (Sindbis virus): > 20 µM
EC50 [24]: 0.001 µM
EC50 [25]: > 20 µM
EC50 [26]: > 4 µM
EC50 (Vaccinia virus): > 4 µM
IC50 (CCRF-CEM): 16 µM
EC50 [27]: > 10 µM
IC50 [28]: 0.351 µM
IC50 [29]: 0.027 µM
EC50 (Feline coronavirus): > 4 µM
IC50 [30]: 0.019 µM
EC50 (Human alphaherpesvirus 1 [31]): > 4 µM
EC50 [32]: > 4 µM

Cc1cc(C)cc(S(=O)(=O)c2c(C(=O)NCC(N)=O)[nH]c3ccc(Cl)cc23)c1
CC50 [1]: 44.1 µM
EC50 (Human alphaherpesvirus 2): > 100 µM
IC50 (L1210): 220 µM
IC50 [2]: > 1 µM
MCC at 72 h [3]: > 100 µM
MCC at 72 h [4]: 100 µM
CC50 [5]: > 100 µM
IC50 [6]: 0.008 µM
IC50 [7]: 0.161 µM
EC50 (Influenza B virus [8]): > 4 µM
IC50 [9]: 0.074 µM
MCC [10]: 20 µM
EC50 (Felid alphaherpesvirus 1): > 100 µM
EC50 (Influenza A virus H3N2 [11]): > 4 µM
IC50 [12]: 1.65 µM
EC50 [13]: > 100 µM
IC50 [14]: 0.69 µM
EC50 (Human respirovirus 3): > 100 µM
EC50 (Coxsackievirus B4 [15]): ≥ 20 µM
EC50 (Coxsackievirus B4 [16]): > 100 µM
EC50 (Influenza A virus [17]): > 4 µM
IC50 [18]: 15 µM
EC50 (Influenza B virus [19]): > 4 µM
EC50 (Influenza A virus H3N2 [20]): > 4 µM
EC50 (Punta Toro virus): > 100 µM
MCC at 72 h [21]: > 100 µM
EC50 (Influenza A virus [22]): > 4 µM
EC50 (Human alphaherpesvirus 1 [23]): > 100 µM
EC50 (Sindbis virus): > 100 µM
EC50 [24]: 0.0019 µM
EC50 [25]: > 100 µM
EC50 [26]: > 100 µM
EC50 (Vaccinia virus): > 100 µM
IC50 (CCRF-CEM): 92 µM
EC50 [27]: > 50 µM
IC50 [28]: 0.28 µM
IC50 [29]: 0.026 µM
EC50 (Feline coronavirus): > 100 µM
IC50 [30]: 0.029 µM
EC50 (Human alphaherpesvirus 1 [31]): > 100 µM
EC50 [32]: > 100 µM

O=C1Nc2ccc(Cl)cc2[C@@](C#CC2CC2)(C(F)(F)F)O1 [EFAVIRENZ]
IC50 [2]: 0.012 µM
IC50 [6]: 0.022 µM
IC50 [9]: 0.16 µM
IC50 [14]: 0.76 µM
IC50 [30]: 0.13 µM
